From ChEMBL document CHEMBL4414600, “Discovery of a Furanopyrimidine-Based Epidermal Growth Factor Receptor Inhibitor (DBPR112) as a Clinical Candidate for the Treatment of Non-Small Cell Lung Cancer” (J Med Chem, 2019)

Experiments:
[1] = molecular target: Tyrosine-protein kinase Blk (Homo sapiens) (UniProt P51451); assay: Binding affinity to wild-type human partial length BLK (G211 to L503 residues) expressed in bacterial expression system assessed as residual binding level at 10000 nM by Kinomescan method relative to control
Tyrosine-protein kinase Blk (Homo sapiens), sequence (P51451 2-505 limits assumed): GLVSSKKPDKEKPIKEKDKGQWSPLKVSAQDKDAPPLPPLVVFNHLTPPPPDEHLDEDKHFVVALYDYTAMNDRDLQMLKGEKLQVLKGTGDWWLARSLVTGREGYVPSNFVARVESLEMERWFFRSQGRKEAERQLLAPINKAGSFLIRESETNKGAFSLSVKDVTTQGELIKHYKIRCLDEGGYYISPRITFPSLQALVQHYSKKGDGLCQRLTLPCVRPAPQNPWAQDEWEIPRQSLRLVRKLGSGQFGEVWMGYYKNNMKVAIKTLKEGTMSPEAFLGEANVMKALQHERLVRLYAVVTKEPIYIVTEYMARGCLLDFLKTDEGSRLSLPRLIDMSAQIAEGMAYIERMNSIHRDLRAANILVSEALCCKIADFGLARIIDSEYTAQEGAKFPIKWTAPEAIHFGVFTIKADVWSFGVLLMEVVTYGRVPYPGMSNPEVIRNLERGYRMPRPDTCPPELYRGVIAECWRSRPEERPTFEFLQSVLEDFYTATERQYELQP
In short: (§1)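 KINOMEScan competition binding panel run at 10,000 nM compound, with results expressed as percent of control binding. S(10) is the fraction of non-mutant kinases below 10% of control, out of 395 tested.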

[2] = Inhibition of GST-tagged human HER2 V777_G778insCG mutant mutant using poly(Glu, Tyr) 4:1 substrate incubated for 120 mins by kinase-Glo plus luminescent kinase assay
[3] = tested on: HCC827; assay: Cytotoxicity in human HCC827 cells assessed as reduction in cell viability incubated for 96 hrs by MTS method; format: functional
[4] = Toxicity in athymic NU-Fox1nu nude mouse xenografted with human HCC827 cells assessed as effect on body weight at 20 to 50 mg/kg, po dosed via gavage for 5 days/week for 2 consecutive weeks; format: organism-based; conditions: in vivo, 120 h
In short: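 Male athymic NU-Fox1nu nude mice, 6–8 weeks old, were inoculated subcutaneously at the left flank with 5x10^6 HCC827 (exon 19 Del E746_A750) cells. Oral gavage began at a mean tumor size of about 500 mm³, in 1% methylcellulose/0.5% Tween 80/98.5% water, once daily on days 1-5 and 8-12. Tumor volume (V = 0.5 a × b², caliper) and body weight were tracked.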

[5] = molecular target: T1, Tyrosine-protein kinase JAK3 (Homo sapiens) (UniProt P52333); assay: Binding affinity to wild-type human partial length JAK3 JH1 catalytic domain (I781 to S1124 residues) expressed in mammalian expression system assessed as residual binding level at 10000 nM by Kinomescan method relative to control
T1 sequence (whole entry): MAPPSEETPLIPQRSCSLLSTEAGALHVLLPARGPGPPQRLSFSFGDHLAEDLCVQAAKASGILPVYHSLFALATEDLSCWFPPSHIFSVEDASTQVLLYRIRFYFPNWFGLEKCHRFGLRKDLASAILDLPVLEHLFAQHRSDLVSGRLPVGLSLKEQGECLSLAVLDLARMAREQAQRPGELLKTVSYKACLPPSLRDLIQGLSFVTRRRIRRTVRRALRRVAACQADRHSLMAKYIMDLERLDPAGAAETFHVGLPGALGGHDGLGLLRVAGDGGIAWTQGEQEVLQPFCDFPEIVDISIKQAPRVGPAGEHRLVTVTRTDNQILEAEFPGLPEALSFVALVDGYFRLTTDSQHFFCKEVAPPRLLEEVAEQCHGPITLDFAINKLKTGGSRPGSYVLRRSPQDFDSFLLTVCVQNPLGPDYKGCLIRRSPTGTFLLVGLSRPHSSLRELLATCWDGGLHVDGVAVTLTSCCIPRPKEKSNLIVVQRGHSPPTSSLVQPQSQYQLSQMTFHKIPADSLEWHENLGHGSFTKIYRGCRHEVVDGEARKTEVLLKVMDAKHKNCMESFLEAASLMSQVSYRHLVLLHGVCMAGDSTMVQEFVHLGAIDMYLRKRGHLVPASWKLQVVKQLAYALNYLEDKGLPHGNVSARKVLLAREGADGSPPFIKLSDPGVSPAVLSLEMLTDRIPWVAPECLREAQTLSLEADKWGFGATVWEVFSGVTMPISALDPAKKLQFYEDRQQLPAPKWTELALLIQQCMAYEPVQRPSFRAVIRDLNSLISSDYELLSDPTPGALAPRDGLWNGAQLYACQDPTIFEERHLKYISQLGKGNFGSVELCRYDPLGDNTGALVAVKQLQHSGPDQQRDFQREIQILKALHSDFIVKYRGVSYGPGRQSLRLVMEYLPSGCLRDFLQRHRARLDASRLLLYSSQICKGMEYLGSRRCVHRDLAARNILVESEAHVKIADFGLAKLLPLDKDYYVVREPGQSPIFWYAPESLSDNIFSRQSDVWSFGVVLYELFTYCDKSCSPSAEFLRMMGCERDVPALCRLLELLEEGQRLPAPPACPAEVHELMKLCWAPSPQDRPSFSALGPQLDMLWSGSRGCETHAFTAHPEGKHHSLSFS
In short: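 KINOMEscan competition-binding profiling at a single concentration of 10,000 nM across a panel that included 395 non-mutant kinases. Binding is read out as percent of control. Kinases with less than 10% of control were counted as hits for the S(10) selectivity score, which is the number of non-mutant hits divided by the number of non-mutant kinases tested.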

[6] = Toxicity in ICR mouse at 100 mg/kg, po QD for 2 weeks; format: organism-based; conditions: in vivo, 336 h
[7] = Toxicity in nude BALB/c mouse xenografted with human NCI-H1975 cells assessed as drug tolerability at 50 mg/kg, po QD for 15 days relative to control; format: organism-based; conditions: in vivo, 360 h
In short: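 H1975 cells were grown in RPMI1640 with 10% heat-inactivated FBS at 37 °C, 5% CO2, and passaged by trypsin-EDTA. 5x10^6 cells in 0.1 ml PBS were injected subcutaneously at the right flank of BALB/c nude mice. Oral QD dosing for 15 days began at a mean tumor size of 147 mm³, n = 5 per group.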

[8] = molecular target: T2, Tyrosine-protein kinase TXK (Homo sapiens) (UniProt P42681); assay: Binding affinity to wild-type human partial length TXK (L238 to W527 residues) expressed in bacterial expression system assessed as residual binding level at 10000 nM by Kinomescan method relative to control; in short: as §1
T2 sequence (whole entry): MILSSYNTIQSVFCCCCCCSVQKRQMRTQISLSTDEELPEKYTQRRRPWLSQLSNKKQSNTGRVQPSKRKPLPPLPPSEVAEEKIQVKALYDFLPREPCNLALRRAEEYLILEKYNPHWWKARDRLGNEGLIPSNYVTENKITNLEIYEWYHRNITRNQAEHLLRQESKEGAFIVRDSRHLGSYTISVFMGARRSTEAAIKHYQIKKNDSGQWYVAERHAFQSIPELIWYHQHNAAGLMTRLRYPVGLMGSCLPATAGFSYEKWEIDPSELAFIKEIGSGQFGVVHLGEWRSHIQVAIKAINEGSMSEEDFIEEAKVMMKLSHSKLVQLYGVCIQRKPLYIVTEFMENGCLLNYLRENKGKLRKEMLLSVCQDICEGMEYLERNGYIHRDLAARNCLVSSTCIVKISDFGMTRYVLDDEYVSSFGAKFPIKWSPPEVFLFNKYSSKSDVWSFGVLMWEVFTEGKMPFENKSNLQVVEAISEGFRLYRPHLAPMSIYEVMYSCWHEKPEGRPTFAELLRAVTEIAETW

[9] = in vivo; conditions: rat, po, 23.6 mg/kg
[10] = molecular target: Serine/threonine-protein kinase 10 (Homo sapiens) (UniProt O94804); assay: Binding affinity to wild-type human partial length LOK (E16 to V314 residues) expressed in bacterial expression system assessed as residual binding level at 10000 nM by Kinomescan method relative to control; in short: as §1
Serine/threonine-protein kinase 10 (Homo sapiens), sequence (O94804 whole entry, looked up, the tested form may be a part): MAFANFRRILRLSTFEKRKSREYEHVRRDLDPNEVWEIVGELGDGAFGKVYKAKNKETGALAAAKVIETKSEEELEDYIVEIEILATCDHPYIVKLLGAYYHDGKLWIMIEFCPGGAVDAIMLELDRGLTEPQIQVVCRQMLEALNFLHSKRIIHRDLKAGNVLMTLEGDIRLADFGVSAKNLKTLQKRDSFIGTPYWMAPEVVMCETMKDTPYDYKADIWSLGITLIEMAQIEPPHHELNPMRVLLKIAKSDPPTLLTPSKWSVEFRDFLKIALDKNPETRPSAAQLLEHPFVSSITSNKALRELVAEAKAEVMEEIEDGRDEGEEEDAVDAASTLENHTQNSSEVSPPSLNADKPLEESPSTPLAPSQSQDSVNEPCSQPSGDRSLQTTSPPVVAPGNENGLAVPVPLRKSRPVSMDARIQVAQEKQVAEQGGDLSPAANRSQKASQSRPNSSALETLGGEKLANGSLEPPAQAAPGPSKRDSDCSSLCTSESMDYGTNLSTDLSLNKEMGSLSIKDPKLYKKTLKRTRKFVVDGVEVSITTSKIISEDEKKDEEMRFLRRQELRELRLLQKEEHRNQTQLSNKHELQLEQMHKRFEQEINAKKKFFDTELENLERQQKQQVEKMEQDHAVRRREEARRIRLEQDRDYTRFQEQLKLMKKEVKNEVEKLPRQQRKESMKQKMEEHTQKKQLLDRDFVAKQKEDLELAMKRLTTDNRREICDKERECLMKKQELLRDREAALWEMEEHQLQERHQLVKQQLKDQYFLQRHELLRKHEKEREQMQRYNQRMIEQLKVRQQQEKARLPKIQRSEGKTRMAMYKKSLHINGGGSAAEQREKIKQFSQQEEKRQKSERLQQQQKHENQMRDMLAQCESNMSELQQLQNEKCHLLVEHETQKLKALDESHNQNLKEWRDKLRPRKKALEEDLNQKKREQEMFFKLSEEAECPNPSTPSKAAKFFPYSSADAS

CN(C)C/C=C/C(=O)Nc1cccc(-c2c(-c3ccccc3)oc3ncnc(N[C@H](CO)c4ccccc4)c23)c1
Activity [1]: 0.25% | IC50 [2]: 0.000203 µM | CC50 [3]: 0.025 µM | Activity [4]: Non-Toxic | Activity [5]: 0% | Activity [6]: Toxic | Activity [7]: Non-Toxic | Activity [8]: < 10% | half-life [9]: 3.4 h | Activity [10]: < 10%
